Read-outs that look alike come from different tables or passages of the source. One block for each molecule: values may come before it. The star is where a group is joined. acrylodan = 6-acryloyl-2-dimethylaminonaphthalene, CN(C)c1ccc2cc(C(=O)CC*)ccc2c1
Columns and labels:
ErbB1 [1] = conditions: ref Li et al., 2004a; cited from earlier work
ErbB1 [2] = conditions: ref Li et al., 2004a, cited from earlier work; for steady-state ErbB1 autophosphorylation: times >20 min; for initial peak of ErbB1 autophosphorylation: two other cell types
[3] = type: binding; conditions: for rate of removal from vesicles by Ca/CaM: 2 μM Ca/CaM
Method in brief: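 Stopped-flow fluorescence mixing of two solutions. The second holds 0.5–7 μM CaM with 50 μM CaCl2. Both contain 100 mM KCl and 1 mM MOPS, pH 7.0. Time constants τ come from exponential fluorescence rise; the transfer rate constant is the slope of 1/τ against [CaM].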

ErbB1 [4] = conditions: A431 cells, 5 min after EGF; ref Friedman et al., 1989; cited from earlier work
calmodulin (Ca/CaM) = calmodulin (Ca/CaM) (Homo sapiens, UniProt P0DP23); experiment: Ca/CaM binding by competition with PC/PS vesicles; design: species or system bovine brain and human brain; conditions: 2:1 PC/PS LUVs, 100 mM KCl, 1 mM MOPS, pH 7.0, 100 μM EGTA + 120 μM Ca2+; trace peptide ~5 nM; centrifugation; fit of Eq. 2
Method in brief: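 Trace (~5 nM) [3H]NEM-labelled test peptide mixed with 100-nm sucrose-loaded 2:1 PC/PS LUVs (total lipid 2 × 10−5 M; repeats with 3:1 PC/PS) and varied bovine or human brain CaM. Spun 100,000 g for 1 h. Percent bound from supernatant/pellet counts; KCaM from a competition equation (Eq. 2) fit.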

ErbB1 [5] = conditions: cardiac fibroblasts; ref Murasawa et al., 1998; cited from earlier work
[6] = extrapolated from peptide binding, [lipid]eff > 10^−2 M
ErbB1 [7] = experiment: EGF-mediated ErbB1 autophosphorylation in Cos1 cells; type: cell-based
hepatocytes = conditions: EGF, in the next 2–3 min, ref Nojiri and Hoek, 2000; cited from earlier work
ErbB1 [8] = conditions: membranes and solubilized form; ref Davis et al., 1988; cited from earlier work
A431 cells = conditions: ref Hughes et al., 1991, cited from earlier work; for intracellular [Ca2+]: EGF
[9] = effect of added agents on binding of ErbB1; conditions: 2 μM sphingosine; PC/PS vesicles
[10] = molecular target: ErbB1(645–660) peptide with a phosphorylated Thr654 (human (from the printed accession P00533)); experiment: centrifugation of vesicles

Molecule: NCCCCNS(=O)(=O)c1ccc2ccccc2c1 [W-12]
tyrosine kinase activity of purified ErbB1 (ErbB1 [1]): do not inhibit
steady-state ErbB1 autophosphorylation (ErbB1 [2]): not the steady-state value
initial peak of ErbB1 autophosphorylation (ErbB1 [2]): inhibit the initial peak

Molecule: acrylodan-labeled ErbB1(645–660): ErbB1(645–660) labeled with acrylodan (Ac-C(acrylodan)RRRHIVRKRTLRRLLQ-NH2; SMILES CC[C@H](C)[C@H](NC(=O)[C@H](Cc1c[nH]cn1)NC(=O)[C@H](CCCNC(=N)N)NC(=O)[C@H](CCCNC(=N)N)NC(=O)[C@H](CCCNC(=N)N)NC(=O)[C@H](CSCCC(=O)c1ccc2cc(N(C)C)ccc2c1)NC(C)=O)C(=O)N[C@H](C(=O)N[C@@H](CCCNC(=N)N)C(=O)N[C@@H](CCCCN)C(=O)N[C@@H](CCCNC(=N)N)C(=O)N[C@H](C(=O)N[C@@H](CC(C)C)C(=O)N[C@@H](CCCNC(=N)N)C(=O)N[C@@H](CCCNC(=N)N)C(=O)N[C@@H](CC(C)C)C(=O)N[C@@H](CC(C)C)C(=O)N[C@@H](CCC(N)=O)C(N)=O)[C@@H](C)O)C(C)C)
rate of removal from vesicles by Ca/CaM ([3]; 10% PS): 100 s⁻¹
rate of removal from vesicles by Ca/CaM ([3]; 15% PS): 10 s⁻¹
transfer rate constant (slope of 1/τ vs. [CaM]) ([3]; 85:15 PC/PS vesicles (15% PS)): 5e+06 M⁻¹ s⁻¹
lifetime of peptide on vesicles ([3]; 85:15 PC/PS vesicles, without Ca/CaM): ~0.3 s

Molecule: C/C=C(/C)C(=O)O[C@H]1C(C)=C2[C@H]([C@@H]1OC(=O)CCCCCCC)[C@@](C)(OC(C)=O)C[C@H](OC(=O)CCC)[C@@]1(O)[C@H]2OC(=O)[C@@]1(C)O [thapsigargin]
receptor autophosphorylation (ErbB1 [4]): inhibit receptor autophosphorylation

Ca/CaM Association Constant (KCaM) (calmodulin (Ca/CaM)): 3e+06 M⁻¹
Molecule: ErbB3(667–683): peptide corresponding to the juxtamembrane region of ErbB3 (Ac-CRGRRIQNKRAMRRYLER-NH2; not fully specified (residue 1))

Ca/CaM Association Constant (KCaM) (calmodulin (Ca/CaM)): 2e+07 M⁻¹
Molecule: ErbB4(676–692): peptide corresponding to the juxtamembrane region of ErbB4 (Ac-CRRKSIKKKRALRRFLET-NH2; not fully specified (residue 1))

Molecule: NCCCCNS(=O)(=O)c1ccc2c(Cl)cccc2c1 [W-13]
tyrosine kinase activity of purified ErbB1 (ErbB1 [1]): do not inhibit
steady-state ErbB1 autophosphorylation (ErbB1 [2]): not the steady-state value
initial peak of ErbB1 autophosphorylation (ErbB1 [2]): inhibit the initial peak

Molecule: CC(=O)OCOC(=O)CN(CC(=O)OCOC(C)=O)c1ccccc1OCCOc1ccccc1N(CC(=O)OCOC(C)=O)CC(=O)OCOC(C)=O [BAPTA-AM]
angiotensin II–stimulated ErbB1 transactivation (ErbB1 [5]): inhibit

ratio of bound/free = K[lipid]eff [6]: > 100
time bound to the plasma membrane (tethered region) [6]: > 99%
Molecule: 645–660 region of ErbB1: tethered 645–660 region of ErbB1 (RRRHIVRKRTLRRLLQ; UniProt P00533 669-684, looked up, fragment)

Molecule: NCCCCCCNS(=O)(=O)c1cccc2c(Cl)cccc12 [W-7]
ErbB1 receptor levels (ErbB1 [7]; 20–50 μM W-7, anti-ErbB1 reprobe): did not affect receptor levels
inhibition of EGF-mediated ErbB1 tyrosine phosphorylation (ErbB1 [7]; 20–50 μM for 30 min, then 100 ng/ml EGF 10 min, Western blot 4G10): dose-dependent inhibition
tyrosine kinase activity of purified ErbB1 (ErbB1 [1]): do not inhibit
angiotensin II–stimulated ErbB1 transactivation (ErbB1 [5]): inhibit
steady-state ErbB1 autophosphorylation (ErbB1 [2]): not the steady-state value
initial peak of ErbB1 autophosphorylation (ErbB1 [2]): inhibit the initial peak

Molecule: epidermal growth factor [EGF]
intracellular [Ca2+] (hepatocytes): 150 nM
ErbB1 activation (ErbB1 [8]): can activate ErbB1 both in membranes and in solubilized form
increase of intracellular [Ca2+] (A431 cells; 30 nM EGF, ∼5 min): about fivefold
intracellular [Ca2+] (A431 cells; 5 min): 600 nM
intracellular [Ca2+] (A431 cells; by 15 min): 150 nM

Ca/CaM Association Constant (KCaM) (calmodulin (Ca/CaM)): 6e+07 M⁻¹
Molecule: ErbB2(676–692): peptide corresponding to the juxtamembrane region of ErbB2 (Ac-CKRRQQKIRKYTMRRLLQ-NH2; not fully specified (residue 1))

ErbB1(645–660) peptide desorbed from vesicles [9]: 75%
Molecule: CCCCCCCCCCCCC/C=C/[C@@H](O)[C@@H](N)CO [sphingosine]

fold reduction of KCaM against the unphosphorylated peptide [10]: 20 fold
Molecule: calcium/calmodulin (from UniProt P0DP23 1-149) (natural protein)

— paper PMC2266615 (The Journal of General Physiology, 2005)
